Hits are enriched below; roughly 1.8% of the tested compounds scored in any of these assays.
M5 PAM: CHRM5 positive allosteric modulation | P08912 | CHO-K1 hM5, Fluo-8 calcium, ACh EC20 PAM; 0% = ACh EC20, 100% = ACh EC100 | activation, % at 3 µM | 0.3% of 360,000 active | AID 624038;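 active = activation above the run cutoff, the mean activation of all test compounds plus 3 SD, cut at about 18% in these data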
Target sequence (P08912 whole entry, looked up): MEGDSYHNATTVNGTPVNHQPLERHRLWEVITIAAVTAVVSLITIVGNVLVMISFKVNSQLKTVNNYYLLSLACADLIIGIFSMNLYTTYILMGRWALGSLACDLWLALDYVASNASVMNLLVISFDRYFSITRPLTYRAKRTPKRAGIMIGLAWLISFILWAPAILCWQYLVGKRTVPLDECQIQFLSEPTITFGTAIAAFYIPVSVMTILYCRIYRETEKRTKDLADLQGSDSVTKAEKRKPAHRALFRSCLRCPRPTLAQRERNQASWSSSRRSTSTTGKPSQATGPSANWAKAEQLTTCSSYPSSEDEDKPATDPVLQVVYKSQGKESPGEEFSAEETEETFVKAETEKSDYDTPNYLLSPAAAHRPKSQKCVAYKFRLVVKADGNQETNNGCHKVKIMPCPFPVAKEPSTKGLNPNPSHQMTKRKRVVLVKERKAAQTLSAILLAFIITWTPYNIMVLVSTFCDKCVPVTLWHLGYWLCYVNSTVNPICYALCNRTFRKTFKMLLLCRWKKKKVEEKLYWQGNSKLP
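System – CHO-K1 hM5 cells · Compound – 3 µM, single dose · Incubation – compound preincubation 140 s before EC20 acetylcholine addition · Technique – Fluo-8 calcium fluorescence · Measure – Max/basal fluorescence ratio as % of EC20–EC100 ACh window · Benchmarks – low control EC20 acetylcholine (0%), high control EC100 acetylcholine (100%) · Replication – singlicate, one well per test compound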
M5 ag: agonists of human muscarinic M5 receptor (CHRM5) | 0.19% of 360,000 active | AID 624037 | activation, % at 3 µM | CHO-K1 hM5 cells, Fluo-8 calcium fluorescence; 0% DMSO wells, 100% maximal acetylcholine response;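 active = activation above the run's mean over test compounds plus 3 SD, cut at about 23% in these data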;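 also: signal is peak over basal fluorescence ratio across the kinetic read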
M5 antag: blocks acetylcholine activation of human M5 receptor; CHO-hM5 cells, Fluo-8 calcium fluorescence, ACh EC80; inhibition, % at 3 µM; 0.59% of 360,000 active; P08912;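 active = inhibition above a per-plate cutoff, the mean of that plate's test compounds plus 3 SD, cut at about 27% in these data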
CHRM4 PAM: CHRM4 positive allosteric modulation | 0.4% of 360,000 active | CHO-K1 hM4/Gqi5, Fluo-8 calcium fluorescence, ACh EC20; 0% = ACh EC20, 100% = maximal ACh | P08173 | activation, % at 3 µM | AID 624126;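 active = activation above its plate's cutoff, the mean activation of sample wells plus 3 SD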
CHRM4 agonist: agonists of human muscarinic M4 receptor (CHRM4); P08173; CHO-K1 hM4/Gqi5, Fluo-8 calcium fluorescence; vehicle 0%, full acetylcholine response 100%; 0.14% of 360,000 active; activation, % at 3 µM;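 active = activation above the run mean over all test wells plus 3 SD, cut at about 32% in these data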;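 also: peak over basal fluorescence ratio per well then scaled between controls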
M4 antag: antagonists of human muscarinic M4 receptor (CHRM4) | 0.73% of 360,000 active | P08173 | CHO-hM4 cells, ACh EC80, Fluo-8 calcium fluorescence | inhibition, % at 3 µM;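 active = inhibition above its plate's cutoff, the mean inhibition of sample wells plus 3 SD, cut at about 27% in these data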
A number is an active result; . = inactive.

SMILES	M5 PAM	M5 ag	M5 antag	CHRM4 PAM	CHRM4 agonist	M4 antag
Cc1cc(NC(=O)CCCN2C(=O)c3cccc4cccc(c34)C2=O)no1	.	.	.	19.3	.	.
COc1ccc(-c2csc(C(O)c3ccc(F)c(F)c3)n2)cc1 (centres undefined)	.	.	.	.	33	.
CCN(CC)C(=O)c1ccc(COc2ccc(Cl)c(C)c2)o1	.	.	31	.	.	.
CCNC(=O)C1(C)CCN(C(=O)c2ccc(C#N)cc2)C1 (centres undefined)	.	.	.	.	.	.
CCOc1cc(CNCCc2ccc(S(N)(=O)=O)cc2)ccc1OCc1ccc(Cl)cc1	.	.	.	.	.	42
CCc1nnc(NC(=O)CN2C(=O)NC3(CCCC3)C2=O)s1	.	.	.	.	.	.
CCN(CC)C(=O)c1oc2ccc(S(=O)(=O)N3CC(C)CC(C)C3)cc2c1C (centres undefined)	.	.	30	.	.	.
O=C(c1ccc(Cl)cc1)C1CCCN(Cc2cnn(-c3ccccc3)c2)C1 (centres undefined)	.	.	.	.	.	.
Cc1ccc(Cn2c(N/N=C/c3ccncc3)nc3c2c(=O)n(C)c(=O)n3C)cc1	.	.	.	.	.	.
Cc1ccc(SCCSc2nc(C)cc(=O)[nH]2)cc1	.	.	.	.	.	.
CCOc1ccccc1NC(=O)Nc1ccc2c(c1)CCC2	.	.	.	19.9	.	.
COc1ccc2c(c1)CCc1sc(NC(=O)c3ccco3)nc1-2	.	.	.	28	.	.
COc1ccc(CN(C)C(=O)C2CSC3(C)CCC(=O)N23)c(OC)c1 (centres undefined)	.	.	.	.	.	.
CCOC(=O)/C(C#N)=C/C=C1\C=Cc2ccccc2N1CC	.	.	.	.	.	.
Nc1ncnc2c1ncn2C1OCC(O)C1O (centres undefined)	.	.	.	.	.	.
CCN1CCN(Cc2ccc(NC(=O)c3ccc(C)c(NC(=O)c4ccnnc4)c3)cc2C(F)(F)F)CC1	.	.	.	.	.	.
Cc1ccc(Cc2c(C3CCCCC3)nc3cc(C)c(Br)c(C)n23)cc1	.	.	.	.	.	.
COc1nc(NCCO)nc(Nc2ccc([N+](=O)[O-])cc2)n1	.	.	.	24.5	.	.
O=C(NCc1cccnc1)NC1(C(F)(F)F)Oc2ccccc2O1	40	.	.	.	.	.
Cc1ccc(C(=O)NC(=S)NNC(=O)c2ccccc2)cc1	.	39.7	.	.	86.6	.
COc1ccc2nc(NC(=O)Nc3ccccc3)sc2c1	.	.	.	.	.	43
O=C(O)c1ccc(NC(=O)C2(c3ccccc3)CCCC2)cc1	.	.	.	.	.	.
O=C(O)CCC(=O)NNc1ncnc2ccccc12	.	.	.	.	.	.
CC(=O)N1CCN(c2ccc(NCc3ccc4c(c3)OCO4)cc2)CC1	.	.	.	23	.	.
CC(Sc1nnc(Cc2ccccc2)o1)C(=O)Nc1ccccc1[N+](=O)[O-] (centres undefined)	.	.	.	.	.	.
CC(=O)Nc1cccc(C(=O)/C=C/c2ccc(N(C)C)cc2)c1	.	74	34	.	68	39
CCOC(=O)C1(C)CCCN(C(=O)c2cc(OC)c(OC)c(OC)c2)C1 (centres undefined)	.	.	.	.	.	.
CS(=O)(=O)c1sc(C#N)c2c1C(=O)CC(c1ccccc1)C2 (centres undefined)	.	.	31	.	.	76
O=C(CC(NC(=O)OCc1ccccc1)C(=O)OCc1ccccc1)OCc1ccccc1 (centres undefined)	.	.	.	.	.	28
CCOc1ccc(CN(C)C(=O)c2ccc(S(=O)(=O)N(C)c3ccccc3OC)cc2)cc1	.	.	.	.	.	.

High-throughput results deposited in PubChem by The Scripps Research Institute Molecular Screening Center.
